Experiments:
[1] = In vitro ability to inhibit cholesterol biosynthesis in HepG2 cells in culture from [14C]mevalonate.; assay type: functional, cell-based
In short: (§1)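 Hep-G2 cells grown in DMEM with 10% fetal calf serum to subconfluence, then 48 h in DMEM plus 2% Ultroser G. Pretreated 1 h with compound or vehicle (DMSO 0.1%), then [14C]mevalonate (1 μCi/mL) for 4 h. Cells lysed in KOH and saponified in ethanolic KOH at 75 °C for 1 h. Nonsaponifiable lipids separated by TLC. IC50 derived from % [14C]cholesterol versus control cells.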

[2] = In vitro ability to inhibit cholesterol biosynthesis in HepG2 cells in culture from [14C]acetate; assay type: functional, cell-based
[3] = In vivo ability to inhibit cholesterol biosynthesis from [14C]acetate after a single oral administration in female rats.; assay type: functional; conditions: Rattus norvegicus
In short: (§2)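 Female SD rats (60–80 g) kept 11 days on a reversed light cycle with free access to food and water. Single oral dose at 9:00 a.m., suspended in water with 2% DMSO and 5% Tween 80 (1 mL/100 g). [14C]acetate given i.p. at 80 μCi/kg 1 h later. Liver taken after a further 1 h, saponified, and [14C]cholesterol analysed by TLC against controls. Mean ED50 from at least two experiments.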

[4] = system: HepG2; experiment: In vitro ability to inhibit cholesterol biosynthesis in HepG2 cells in culture from [14C]acetate.; assay type: functional, cell-based; conditions: Homo sapiens
[5] = system: HepG2; experiment: In vitro ability to inhibit cholesterol biosynthesis in HepG2 cells in culture from [14C]mevalonate; assay type: functional, cell-based; conditions: Homo sapiens; in short: as §1
[6] = system: Rattus norvegicus; experiment: In vivo ability to inhibit cholesterol biosynthesis from [14C]acetate after a single oral administration in female rats; assay type: functional; in short: as §2

| SMILES | IC50 [1] [nM] | ED50 [3] [mg/kg] | other results |
| --- | --- | --- | --- |
| CCN(C/C=C/C#CC(C)(C)C)Cc1cccc(OC[Si](C)(C)c2ccc(SC)cc2)c1 | > 10000 |  |  |
| CCN(C/C=C/C#CC(C)(C)C)Cc1cccc(OC[Si](C)(C)c2ccc(F)cc2)c1 | 5000 | > 40 |  |
| CCN(CC#CC#CC(C)(C)OC)Cc1cccc(OC[Si](C)(C)c2ccccc2C)c1 | 290 | 1.8 | IC50 [4]: 120 nM |
| CCN(C/C=C/C#CC(C)(C)C)Cc1cccc(OC[Si](C)(C)c2ccc(C#N)cc2)c1 | 60 | > 40 | IC50 [4]: 70 nM |
| CCN(C/C=C/C#CC(C)(C)C)Cc1cccc(OC[Si](C)(C)CCc2ccccc2)c1 | > 10000 |  |  |
| CCN(CC#CC#CC(C)(C)C)Cc1cccc(OC[Si](C)(C)c2ccccc2C)c1 | 780 | 5 |  |
| CCN(C/C=C/C#CC(C)(C)C)Cc1cccc(OCc2cc(-c3ccsc3)cs2)c1 |  |  | IC50 [5]: 20 nM; ED50 [6]: 2.5 mg/kg |
| CCN(C/C=C/C#CC(C)(C)C)Cc1cccc(OC[Si](C)(C)c2ccc(C(N)=O)cc2)c1 | 1000 |  |  |
| CC[C@H](C)C(=O)O[C@H]1C[C@H](O)C=C2C=C[C@H](C)[C@H](CC[C@@H](O)C[C@@H](O)CC(=O)O)[C@H]21 [PRAVASTATIN] |  |  | IC50 [5]: […]; IC50 [2]: 430 nM; ED50 [6]: 0.9 mg/kg |
| C=Cc1ccc([Si](C)(C)COc2cccc(CN(CC)C/C=C/C#CC(C)(C)C)c2)cc1 | 1320 | > 40 |  |
| CCN(C/C=C/C#CC(C)(C)C)Cc1cccc(OC[Si](C)(C)c2ccc(Cl)cc2)c1 | > 10000 | > 40 |  |
| CCN(C/C=C/C#CC(C)(C)C)Cc1cccc(OC[Si](C)(C)c2ccc(C)cc2)c1 | 5000 |  |  |
| CCN(C/C=C/C#CC(C)(C)C)Cc1cccc(OC[Si](C)(C)c2cccc(C)c2)c1 | > 10000 |  |  |
| CCN(C/C=C/C#CC(C)(C)C)Cc1cccc(OC[Si](C)(C)Cc2ccccc2)c1 | > 10000 | > 40 |  |
| CCN(C/C=C/C#CC(C)(C)C)Cc1cccc(OC[Si](C)(C)c2ccc(Br)cc2)c1 | > 10000 | > 40 |  |

The next lines start with results.

| IC50 [1] [nM] | SMILES | ED50 [3] [mg/kg] | other results |
| --- | --- | --- | --- |
| 140 | CCN(C/C=C/C#CC(C)(C)C)Cc1cccc(OC[Si](C)(C)c2ccc(C=O)cc2)c1 | 20 | IC50 [2]: 150 nM |
| 1480 | CCN(C/C=C/C#CC(C)(C)C)Cc1cccc(OC[Si](C)(C)c2ccccc2C(F)(F)F)c1 | 20 |  |
| > 10000 | CCN(C/C=C/C#CC(C)(C)C)Cc1cccc(OC[Si](C)(C)c2ccc(OC)cc2)c1 |  |  |
| 120 | CCN(C/C=C/C#CC(C)(C)C)Cc1cccc(OC[Si](C)(C)c2ccccc2C)c1 | 3.8 | IC50 [4]: 150 nM |
| 5000 | CCN(C/C=C/C#CC(C)(C)C)Cc1cccc(OC[Si](C)(C)c2ccccc2OC)c1 | > 40 |  |
| 500 | CCN(C/C=C/C#CC(C)(C)C)Cc1cccc(OC[Si](C)(C)c2ccccc2)c1 | 20 | IC50 [2]: 800 nM |
| 10000 | CCN(C/C=C/C#CC(C)(C)C)Cc1cccc(OC[Si](C)(C)c2ccc(S)cc2)c1 |  |  |
| 80 | CCN(C/C=C/C#CC(C)(C)C)Cc1cccc(OC[Si](C)(C)c2ccccc2C#N)c1 | 7 | IC50 [2]: 80 nM |
